ChEMBL document CHEMBL3297702, “Improving photodynamic inactivation of bacteria in dentistry: highly effective and fast killing of oral key pathogens with novel tooth-colored type-II photosensitizers” (J Med Chem, 2014)
The source made the active and inactive calls. No cut-off for these calls is given here.

How the values were obtained:
[1] = tested on: Streptococcus mutans; assay: Photodynamic inactivation of Streptococcus mutans ATCC 25175 assessed as reduction of log10 CFU at 5 uM incubated prior to irradiation with 25 j/cm'2 for 20 secs measured after 48 hrs by agar plating method (reference value: <1 no unit); assay type: functional
[2] = tested on: Enterococcus faecalis; assay: Photodynamic inactivation of Enterococcus faecalis ATCC 29212 assessed as reduction of log10 CFU at 1 uM incubated prior to irradiation with 150 j/cm'2 for 120 secs measured after 24 hrs by agar plating method (reference value: <1 no unit); assay type: functional
How it was run: (§1)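 E. faecalis ATCC 29212, aerobic overnight BHI culture at 37 °C, was harvested at stationary phase and suspended in PBS at 10^7–10^8 bacteria/mL. It was mixed 1:1 with PS to 0–250 µM final, held 10 s, then illuminated (1260 ± 50 mW/cm2) or kept dark. Dilutions were plated on Mueller-Hinton agar, aerobic 37 °C 24 h, CFU counted. Medians of three independent triplicate experiments, referred to untreated controls.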

[3] = tested on: Aggregatibacter actinomycetemcomitans; assay: Photodynamic inactivation of Aggregatibacter actinomycetemcomitans ATCC 43718 assessed as reduction of log10 CFU at 1 uM incubated prior to irradiation with 25 j/cm'2 for 20 secs measured after 48 hrs by agar plating method relative to control; assay type: functional, Y4
How it was run: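 A. actinomycetemcomitans ATCC 43718 cultured overnight in BHI broth under anaerobic conditions, 37 °C with shaking. Stationary-phase cells were spun down, taken up in PBS to 10^7–10^8/mL, and combined 1:1 with PS (final 0–250 µM) or water. After 10 s they were irradiated at 1260 ± 50 mW/cm2 or kept dark. Serial dilutions went onto BHI agar, incubated anaerobically at 37 °C for 48 h, and CFU were scored. Results are medians from 3 experiments × triplicate versus untreated controls.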

[4] = tested on: Enterococcus faecalis; assay: Photodynamic inactivation of Enterococcus faecalis ATCC 29212 assessed as reduction of log10 CFU at 1 uM incubated prior to irradiation with 25 j/cm'2 for 20 secs measured after 24 hrs by agar plating method (reference value: <1 no unit); assay type: functional; how it was run: as §1
[5] = tested on: Enterococcus faecalis; assay: Photodynamic inactivation of Enterococcus faecalis ATCC 29212 assessed as reduction of log10 CFU at 100 uM incubated prior to irradiation with 150 j/cm'2 for 120 secs measured after 24 hrs by agar plating method (reference value: <1 no unit); assay type: functional; how it was run: as §1
[6] = tested on: Enterococcus faecalis; assay: Photodynamic inactivation of Enterococcus faecalis ATCC 29212 assessed as reduction of log10 CFU at 1 uM incubated prior to irradiation with 50 j/cm'2 for 40 secs measured after 24 hrs by agar plating method (reference value: <1 no unit); assay type: functional; how it was run: as §1
[7] = tested on: Enterococcus faecalis; assay: Photodynamic inactivation of Enterococcus faecalis ATCC 29212 assessed as reduction of log10 CFU at 10 uM incubated prior to irradiation with 150 j/cm'2 for 120 secs measured after 24 hrs by agar plating method (reference value: <1 no unit); assay type: functional; how it was run: as §1
[8] = Photobleaching of the compound irradiated with laser energy at 405 nm for 5 mins; assay type: physicochemical; parameters: dose or concentration left out as unconfirmed
[9] = tested on: Enterococcus faecalis; assay: Photodynamic inactivation of Enterococcus faecalis ATCC 29212 assessed as reduction of log10 CFU at 10 uM incubated prior to irradiation with 50 j/cm'2 for 40 secs measured after 24 hrs by agar plating method (reference value: <1 no unit); assay type: functional; how it was run: as §1
[10] = tested on: Enterococcus faecalis; assay: Photodynamic inactivation of Enterococcus faecalis ATCC 29212 assessed as reduction of log10 CFU at 100 uM incubated prior to irradiation with 50 j/cm'2 for 40 secs measured after 24 hrs by agar plating method (reference value: <1 no unit); assay type: functional; how it was run: as §1
[11] = tested on: Enterococcus faecalis; assay: Photodynamic inactivation of Enterococcus faecalis ATCC 29212 assessed as reduction of log10 CFU at 5 uM incubated prior to irradiation with 50 j/cm'2 for 40 secs measured after 24 hrs by agar plating method (reference value: <1 no unit); assay type: functional; how it was run: as §1
[12] = tested on: Enterococcus faecalis; assay: Photodynamic inactivation of Enterococcus faecalis ATCC 29212 assessed as reduction of log10 CFU at 5 uM incubated prior to irradiation with 25 j/cm'2 for 20 secs measured after 24 hrs by agar plating method (reference value: <1 no unit); assay type: functional; how it was run: as §1
[13] = Induction of singlet oxygen generation measured over 20 mins by luminescence assay; assay type: physicochemical
[14] = Octanol-water partition coefficient, log P of the compound at 1 x 10^-4 mol at room temperature after 10 mins by UV/vis spectroscopic analysis; assay type: physicochemical
[15] = tested on: Enterococcus faecalis; assay: Photodynamic inactivation of Enterococcus faecalis ATCC 29212 assessed as reduction of log10 CFU at 5 uM incubated prior to irradiation with 150 j/cm'2 for 120 secs measured after 24 hrs by agar plating method (reference value: <1 no unit); assay type: functional; how it was run: as §1
[16] = tested on: Enterococcus faecalis; assay: Photodynamic inactivation of Enterococcus faecalis ATCC 29212 assessed as reduction of log10 CFU at 100 uM incubated prior to irradiation with 25 j/cm'2 for 20 secs measured after 24 hrs by agar plating method (reference value: <1 no unit); assay type: functional; how it was run: as §1
[17] = tested on: Enterococcus faecalis; assay: Photodynamic inactivation of Enterococcus faecalis ATCC 29212 assessed as reduction of log10 CFU at 10 uM incubated prior to irradiation with 25 j/cm'2 for 20 secs measured after 24 hrs by agar plating method (reference value: <1 no unit); assay type: functional; how it was run: as §1
[18] = tested on: Streptococcus mutans; assay: Photodynamic inactivation of Streptococcus mutans ATCC 25175 assessed as reduction of log10 CFU at 100 uM incubated prior to irradiation with 150 j/cm'2 for 120 secs measured after 48 hrs by agar plating method (reference value: <1 no unit); assay type: functional
[19] = tested on: Actinomyces naeslundii; assay: Photodynamic inactivation of Actinomyces naeslundii T14V assessed as reduction of log10 CFU at 1 to 250 uM preincubated for 10 secs followed by irradiation with 50 j/cm'2 for 40 secs measured after 48 hrs by agar plating method; assay type: functional, organism-based
How it was run: (§2)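 A. naeslundii T14V grown overnight at 37 °C, shaken, aerobically in BHI broth. Harvested at stationary phase, resuspended in PBS to 10^7–10^8 bacteria/mL (OD600). Mixed 1:1 with PS (final 0–250 µM) or water, 10 s incubation, then blue photopolymerizer light (1260 ± 50 mW/cm2) or dark. Tenfold dilutions plated on blood agar, aerobic 37 °C 48 h, CFU counted; medians of three independent experiments in triplicate.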

[20] = tested on: Enterococcus faecalis; assay: Photodynamic inactivation of Enterococcus faecalis ATCC 29212 assessed as reduction of log10 CFU at 1 to 250 uM preincubated for 10 secs followed by irradiation with 150 j/cm'2 for 120 secs measured after 24 hrs by agar plating method; assay type: functional, organism-based; how it was run: as §1
[21] = tested on: Actinomyces naeslundii; assay: Photodynamic inactivation of Actinomyces naeslundii T14V assessed as reduction of log10 CFU at 1 to 250 uM preincubated for 10 secs followed by irradiation with 25 j/cm'2 for 20 secs measured after 48 hrs by agar plating method; assay type: functional, organism-based; how it was run: as §2
[22] = tested on: Enterococcus faecalis; assay: Photodynamic inactivation of Enterococcus faecalis ATCC 29212 assessed as reduction of log10 CFU at 1 to 250 uM preincubated for 10 secs followed by irradiation with 50 j/cm'2 for 40 secs measured after 24 hrs by agar plating method; assay type: functional, organism-based; how it was run: as §1
[23] = Stability of the compound in D2O at 90 degC after > 10 mins by NMR analysis; assay type: physicochemical

Stability [8]	Activity [13]	logP at 10 min [14]	SMILES	log10cfu [1]	log10cfu [2]	log10cfu [3]	log10cfu [4]	log10cfu [5]	log10cfu [6]	log10cfu [7]	log10cfu [9]	log10cfu [10]	log10cfu [11]	log10cfu [12]	log10cfu [15]	log10cfu [16]	log10cfu [17]	log10cfu [18]	Activity [19]	Activity [20]	other results
Unstable	Active	-1.3	C[N+](C)(CCO)CC1=Cc2cccc3cccc(c23)C1=O.[Cl-]	<1	<1	<1	<1	>6	<1	>6	<3	>6	<1	<1	<3	>6	<3	>6			
Unstable	Active	-1.4	C[N+](C)(C)CC1=Cc2cccc3cccc(c23)C1=O.[Cl-]		<3		<1	>6	<1	>6	<3	>6	<3	<1	>6	>6	<1		Active	Active	Activity [21]: Active; Activity [22]: Active; Stability [23]: Stable
Unstable	Active	-1.3	O=C1C(C[n+]2ccccc2)=Cc2cccc3cccc1c23.[Cl-]	<3	<3	<3	<1	>6	<1	>6	>6	>6	<3	<1	>6	>6	<3	>6	Active	Active	Activity [21]: Active; Activity [22]: Active; Stability [23]: Stable
